Source: the array DNA melting data of Ke et al. (doi:10.1101/2024.01.08.574731)

How the values were obtained:
[1] = folding enthalpy; higher = less favourable; fluorescence melt of hairpins on a sequencing array, two-state fit; settings: sodium 0.088 M
In short: (§1)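 In 50 mM Na-HEPES pH 8.0 containing 25 mM NaCl, hairpins from the library on a sequenced MiSeq flow cell were imaged for Cy3 fluorescence at 2.5 °C steps up to 60 °C, with Cy3 and quencher oligos annealed. After normalisation to pre-quench Cy3 and to control constructs, two-state fits with bootstrapping gave melting temperature and folding enthalpy. Four replicates were combined by inverse-variance weighting, and fitted temperatures were shifted up by 9.35 °C to match UV melts.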

[2] = melting temperature; fluorescence melt of hairpins on a sequencing array, two-state fit, raised by 9.35 °C to match UV melts; settings: sodium 0.088 M
In short: as §1

Row | Sequence | folding enthalpy [1] | Tm [2]
1 | GATCCGGTATCGGATC ((((((....)))))) | -42.5 kcal/mol | 63.5 °C
2 | GGACTCGAAAGAGTATCC ((((((....)))..))) | -13.8 kcal/mol | 33.3 °C
3 | GCCGGCGAAAGCCTGGC ((((((....))).))) | -24.8 kcal/mol | 68.8 °C
4 | GGAGTGGGAAACCACTTC (.(((((....))))).) | -20.2 kcal/mol | 49.4 °C
5 | GCGTTAGGAAACTAACAC (.(((((....))))).) | -16.2 kcal/mol | 35.9 °C
6 | GCATAGCGAAAGCTTGGC ((..(((....)))..)) | -18.6 kcal/mol | 41.9 °C
7 | GTTCGTGGAAACACGAAC (((((((....))))))) | -39.4 kcal/mol | 65.8 °C
8 | GATCTGGAAGCAGATC ((((((....)))))) | -37.8 kcal/mol | 50.8 °C
9 | GTAACCGAAAGGTTTTAC ((((((....)))..))) | -8.83 kcal/mol | 29.2 °C
10 | GAAATAGCGAAAGCTTTC (((..(((....)))))) | -11.8 kcal/mol | 28.6 °C
11 | GTGCCACGAAAGTGCAC (((.(((....)))))) | -27.5 kcal/mol | 58.5 °C
12 | GGCTGGACGAAAGTCGCC (((..(((....)))))) | -20.2 kcal/mol | 52.5 °C
13 | GTTGCGGCGAAAGCCAAC (((..(((....)))))) | -14.7 kcal/mol | 37.8 °C
14 | GCTGTAGGAAACCACAGC (((((.(....).))))) | -36.3 kcal/mol | 47.5 °C
15 | GAGAATGAAAATTCTC ((((((....)))))) | -31.8 kcal/mol | 46 °C
16 | GATCGATCCTCGATC ((((((...)))))) | -40.4 kcal/mol | 52.1 °C
17 | GTTTAGGGAAACTTAAAC (((((.(....).))))) | -15.4 kcal/mol | 35.5 °C
18 | CGCTTTCGGAAACGAGCG (((..(((....)))))) | -24.9 kcal/mol | 36.1 °C
19 | GATCCCCCGCGGGATC ((((((....)))))) | -34.2 kcal/mol | 57.2 °C
20 | GTCCTCGAAAGAGTGGAC ((((((....)))..))) | -23.6 kcal/mol | 41.6 °C
21 | CGTTCGGAAACGATTACG ((((((....)))..))) | -18.1 kcal/mol | 35.7 °C
22 | GGAGACCGAAAGGTGTCC (((.(((....))).))) | -40.8 kcal/mol | 58.9 °C
23 | GGACGTCGAAAGACTTCC (((.(((....))).))) | -29.9 kcal/mol | 48.1 °C

Row | Sequence | folding enthalpy [1] | Tm [2]
24 | GGACACGAAAGTGCTCC ((((((....))).))) | -22.5 kcal/mol | 50.1 °C
25 | CGAGCGGAAACGCAATCG ((((((....)))..))) | -19.3 kcal/mol | 38.7 °C
26 | GCTTAACGAAAGTTGAGC (((.(((....))).))) | -38.9 kcal/mol | 52.4 °C
27 | GATCCGAGCCCGGATC ((((((....)))))) | -35.6 kcal/mol | 55.3 °C
28 | GATCGAGCACTCGATC ((((((....)))))) | -42.9 kcal/mol | 57.6 °C
29 | GATCCGAACTCGGATC ((((((....)))))) | -40.9 kcal/mol | 56.4 °C
30 | GTCAGGGAAACCTGAC ((((((....)))))) | -32.5 kcal/mol | 61.6 °C
31 | GTTTGTGGAAACACAAAC (((((((....))))))) | -46.4 kcal/mol | 58.4 °C
32 | GCCCGGCGAAAGCGAGGC (((..((....))..))) | -16.6 kcal/mol | 58.9 °C
33 | GACAGCGGAAACGCTATC ((.((((....)))).)) | -14 kcal/mol | 36.7 °C
34 | GCGCCAGGAAACCGGCGC (((((.(....).))))) | -22.8 kcal/mol | 69.1 °C
35 | GATCCGACCACGGATC ((((((....)))))) | -36.9 kcal/mol | 61.3 °C
36 | GTTATCGCGAAAGCGAAC (((..(((....)))))) | -7.39 kcal/mol | 29.8 °C
37 | GAGTAGAAATACTC (((((....))))) | -16.7 kcal/mol | 36.5 °C
38 | GATCACGTCGGTGATC ((((((....)))))) | -36.5 kcal/mol | 59.7 °C
39 | GATCAGATAACTGATC ((((((....)))))) | -34.5 kcal/mol | 46.8 °C
40 | CGCTAGCGGAAACGCGCG (((..(((....)))))) | -25.3 kcal/mol | 52.7 °C
41 | GTAACCGAAAGGTTCTAC ((((((....)))..))) | -11.3 kcal/mol | 37.7 °C
42 | CGAGCGGAAACGCCTCG ((((((....))).))) | -29.6 kcal/mol | 52.3 °C
43 | GGAGATCGAAAGATTCC (((.(((....)))))) | -18.9 kcal/mol | 36 °C
44 | GACAGTGGAAACACTATC ((.((((....)))).)) | -15.9 kcal/mol | 29.5 °C
45 | GCCTGCGAAAGCAGTGGC ((((((....)))..))) | -14.8 kcal/mol | 57.1 °C
46 | GATCAAGGGGTTGATC ((((((....)))))) | -29.4 kcal/mol | 42.8 °C

Row | Sequence | folding enthalpy [1] | Tm [2]
47 | CGCGGTCGGAAACGAGCG (((..(((....)))))) | -15.1 kcal/mol | 56.1 °C
48 | GCCCTGGGAAACTAGGGC (((((.(....).))))) | -44.5 kcal/mol | 55.3 °C
49 | GATCAACTTCTTGATC ((((((....)))))) | -30 kcal/mol | 43.9 °C
50 | GATCTCGGAGGAGATC ((((((....)))))) | -44.4 kcal/mol | 55.7 °C
51 | GCGGGATGCCGC ((((....)))) | -22.6 kcal/mol | 55.8 °C
52 | GCATTGCGAAAGCTTTGC (((..((....))..))) | -21.4 kcal/mol | 49.1 °C
53 | GGGTTAGGAAACCAACCC (((((.(....).))))) | -33.9 kcal/mol | 45.6 °C
54 | GAGAAGCGAAAGCTCTC (((.(((....)))))) | -20.1 kcal/mol | 50.2 °C
55 | GGACTAGGAAACTGGTTC (.((.((....)).)).) | -13.1 kcal/mol | 29.8 °C
56 | GATGAGGGAAACCTCACC (.(((((....))))).) | -15.7 kcal/mol | 35.5 °C
57 | GATCCGCAAACGGATC ((((((....)))))) | -42.2 kcal/mol | 58 °C
58 | CGCGGAAAAACCGCG ((...........)) | -29.7 kcal/mol | 65.7 °C
59 | GTAGTGCGAAAGCAATAC (((.(((....))).))) | -28 kcal/mol | 53.9 °C
60 | GAACCTGGAAACAAGTTC ((((.((....)).)))) | -15.9 kcal/mol | 26.8 °C
61 | GGGGCCGGAAACGGCCTC (.(((((....))))).) | -10.4 kcal/mol | 69.2 °C
62 | GAAGCCCGAAAGGGTTC (((.(((....)))))) | -16 kcal/mol | 47.7 °C
63 | GATCATTGCATGATC ((((((...)))))) | -34 kcal/mol | 50.4 °C
64 | GATCCGACGTCGGATC ((((((....)))))) | -52 kcal/mol | 59.9 °C
65 | GATTGCGAAAGCAACATC ((((((....)))..))) | -9.24 kcal/mol | 28.5 °C
66 | GCGGTCTCGAAAGAGCGC (((..(((....)))))) | -38.2 kcal/mol | 58.6 °C
67 | GCCGAACGAAAGTTTGGC (((.(((....))).))) | -35.2 kcal/mol | 66 °C
68 | GGCCCATCGAAAGATGCC (((..(((....)))))) | -12.4 kcal/mol | 34.6 °C
69 | GATCCGCGTTCGGATC ((((((....)))))) | -36 kcal/mol | 59 °C

Row | Sequence | folding enthalpy [1] | Tm [2]
70 | GAGCGCCGAAAGGCCCTC (((.(((....))).))) | -15.4 kcal/mol | 47.6 °C
71 | GACATGGGAAACCATGCC (.(((((....))))).) | -15.1 kcal/mol | 42.8 °C
72 | GTTGTTCGAAAGAAGAAC (((.(((....))).))) | -27.6 kcal/mol | 43.3 °C
73 | GCAAAGCGAAAGCTGTGC (((.(((....))).))) | -41.6 kcal/mol | 54.4 °C
74 | GCGGATGGAAACGTTCGC (((.(.(....).).))) | -28.2 kcal/mol | 44.1 °C
75 | GTCGACGAAAGTCGTGAC ((((((....)))..))) | -10 kcal/mol | 43.6 °C
76 | CGTACCCGGAAACGGACG (((..(((....)))))) | -12.3 kcal/mol | 31.8 °C
77 | GTACACGGAAACGTGCAC ((.((((....)))).)) | -17.9 kcal/mol | 46.8 °C
78 | GTTGCCGAAAGGCAAAAC ((((((....)))..))) | -9.67 kcal/mol | 42.5 °C
79 | GGCGGAGGAAACCCCACC ((.((.(....).)).)) | -20.2 kcal/mol | 29.6 °C
80 | GATCGTCGGTACGATC ((((((....)))))) | -27.3 kcal/mol | 53.8 °C
81 | GTCAGCGAAAGCTGGGAC ((((((....)))..))) | -9.13 kcal/mol | 40.2 °C
82 | GCATGGCGAAAGCCCCGC ((..(((....)))..)) | -12.4 kcal/mol | 29.6 °C
83 | GATCGATATATCGATC ((((((....)))))) | -41 kcal/mol | 56 °C
84 | GGAAAGCGAAAGCTATCC (((.(((....))).))) | -25.2 kcal/mol | 47.2 °C
85 | GTGCAAGGAAACTTGCGC (.(((((....))))).) | -27.6 kcal/mol | 59.1 °C
86 | GACGCCACGAAAGTGGTC (((..(((....)))))) | -8.49 kcal/mol | 32.1 °C
87 | GGAACAGGAAACTGCTCC (((.(((....))).))) | -31.1 kcal/mol | 40.8 °C
88 | GATCTTTTGAAAGATC ((((((....)))))) | -28.3 kcal/mol | 44.7 °C
89 | GGTATTGCGAAAGCAACC (((..(((....)))))) | -10 kcal/mol | 29.4 °C
90 | GATCTTAGGAAGATC ((((((...)))))) | -30.5 kcal/mol | 43.3 °C
91 | GTTGGAGCGAAAGCTAAC (((..(((....)))))) | -21.4 kcal/mol | 36.9 °C
92 | GTCTCCGGAAACGGAAAC ((.((((....)))).)) | -16.2 kcal/mol | 36.3 °C
